Experimental data as given in ChEMBL document CHEMBL1806486, “Discovery and evaluation of 3-phenyl-1H-5-pyrazolylamine-based derivatives as potent, selective and efficacious inhibitors of FMS-like tyrosine kinase-3 (FLT3)” (Bioorg Med Chem, 2011).
pIC50: −log10 of the molar value. Activity calls are given as the source filed them. No cut-off for these calls is given here.

Assays:
MOLM-13 [1] = assay: Antiproliferation activity against human MOLM13 cells expressing FLT3 mutation assessed as cell viability after 72 hrs by MTS method; type: functional; settings: MOLM-13, 72 h
[2] = target: Vascular endothelial growth factor receptor 3 (Homo sapiens) (UniProt P35916); assay: Inhibition of VEGFR3 at 0.1 uM
MV4-11 [3] = assay: Antitumor activity against human MV4-11 cells xenografted in athymic nu/nu nude mouse assessed as inhibition of tumor growth at 50 mg/kg, iv qd for 1 to 5 and 8 to 12 days measured after completion of treatment; type: functional, organism-based; design: dose 50 mg/kg
How it was run: (§1)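 Nude nu/nu mice (9 weeks old) received 1 × 10^6 MV4;11 cells s.c. in the left flank. Treatment began at a mean tumor volume of about 500 mm3, with n = 8 per group. Dosing was iv once daily at 10, 25 or 50 mg/kg on days 1–5 and 8–12, in DMSO/Cremophor/saline vehicle, with vehicle controls. Tumor volume was measured by caliper as (width × length²)/2.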

U-937 = assay: Antiproliferation activity against human FLT3 gene-deficient U937 cells after 72 hrs by MTS method; type: functional; settings: U-937, 72 h
[4] = target: T1, Receptor-type tyrosine-protein kinase FLT3 (Homo sapiens, UniProt P36888); assay: Inhibition of GST-tagged FLT3 expressing wild type kinase domain expressed in Sf9 insect cells after 4 hrs by Kinase-Glo assay
T1 sequence (P36888 whole entry): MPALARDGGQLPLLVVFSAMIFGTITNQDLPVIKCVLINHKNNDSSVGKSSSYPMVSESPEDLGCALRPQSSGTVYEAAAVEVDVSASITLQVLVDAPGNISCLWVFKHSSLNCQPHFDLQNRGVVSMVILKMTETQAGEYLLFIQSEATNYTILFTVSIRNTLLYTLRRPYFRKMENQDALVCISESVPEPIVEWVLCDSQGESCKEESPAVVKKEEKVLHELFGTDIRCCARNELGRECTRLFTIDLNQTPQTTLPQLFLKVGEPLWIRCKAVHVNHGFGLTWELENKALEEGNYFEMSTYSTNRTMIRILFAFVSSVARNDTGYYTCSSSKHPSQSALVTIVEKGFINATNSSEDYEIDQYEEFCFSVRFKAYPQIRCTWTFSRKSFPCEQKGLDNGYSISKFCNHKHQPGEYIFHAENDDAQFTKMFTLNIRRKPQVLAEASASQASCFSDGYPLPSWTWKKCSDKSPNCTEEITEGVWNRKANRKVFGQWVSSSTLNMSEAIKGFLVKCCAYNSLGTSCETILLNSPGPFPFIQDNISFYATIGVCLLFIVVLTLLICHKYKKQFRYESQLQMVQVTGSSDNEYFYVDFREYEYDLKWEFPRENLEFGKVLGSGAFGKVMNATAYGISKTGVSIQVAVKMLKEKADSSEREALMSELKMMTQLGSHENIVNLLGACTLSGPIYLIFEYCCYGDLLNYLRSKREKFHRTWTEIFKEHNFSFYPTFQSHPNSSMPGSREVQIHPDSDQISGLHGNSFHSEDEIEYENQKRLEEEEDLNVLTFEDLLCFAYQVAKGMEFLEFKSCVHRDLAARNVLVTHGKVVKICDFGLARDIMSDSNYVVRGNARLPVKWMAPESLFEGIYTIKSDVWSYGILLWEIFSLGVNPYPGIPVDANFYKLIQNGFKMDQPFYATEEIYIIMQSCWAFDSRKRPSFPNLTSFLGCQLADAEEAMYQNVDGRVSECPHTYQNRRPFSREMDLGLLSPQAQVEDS

[5] = target: Mast/stem cell growth factor receptor Kit (Homo sapiens) (UniProt P10721); assay: Inhibition of c-Kit at 0.1 uM
[6] = target: Platelet-derived growth factor receptor alpha (Homo sapiens) (UniProt P16234); assay: Inhibition of PDGFR alpha at 0.1 uM
Mus musculus [7] = assay: Toxicity in athymic nu/nu nude mouse harboring xenografted human MV4:11 cells assessed as reduction of body weight at 50 mg/kg, iv for continuous 5 days; type: organism-based; design: dose 50 mg/kg, route intravenous; scale not given: the % may be the effect or the level left; settings: in vivo, 120 h
MV4-11 [8] = assay: Antitumor activity against human MV4-11 cells xenografted in athymic nu/nu nude mouse assessed as inhibition of tumor growth at 50 mg/kg, iv qd for 1 to 5 and 8 to 12 days; type: functional, organism-based; design: dose 50 mg/kg; how it was run: as §1
MOLM-13 [9] = assay: Antitumor activity against human MOLM13 cells xenografted in athymic nu/nu nude mouse assessed as tumor growth regression at 50 mg/kg, iv qd administered for 1 to 5 and 8 to 12 days; type: functional, organism-based; design: dose 50 mg/kg
How it was run: (§2)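 Athymic nu/nu mice (9 weeks old) received 1 × 10^6 MOLM-13 cells s.c. in the left flank. They were randomized at a mean tumor volume of about 200 mm3, with 7–8 per group. Dosing was iv once daily at 10 or 50 mg/kg on days 1–5 and 8–12, in 10% DMSO/20% Cremophor/70% saline. Vehicle controls were dosed the same way. Caliper volume = (width × length²)/2, reported as mean ± SEM.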

Mus musculus [10] = assay: Toxicity in athymic nu/nu nude mouse harboring xenografted huma MOLM13 cells assessed as reduction of body weight at 50 mg/kg, iv for continuous 5 days; type: organism-based, MOLM-13; design: dose 50 mg/kg, route intravenous; scale not given: the % may be the effect or the level left; settings: in vivo, 120 h
MOLT-4 = assay: Antiproliferation activity against human MOLT4 after 72 hrs by MTS method; type: functional; settings: MOLT-4, 72 h
[11] = Antiproliferation activity against human RS4:11 cells expressing wild type FLT3 after 72 hrs by MTS method; type: functional; settings: RS4-11, 72 h
[12] = target: Proto-oncogene tyrosine-protein kinase Src (Homo sapiens) (UniProt P12931); assay: Inhibition of SRC at 0.1 uM
[13] = Half life in Sprague-Dawley rat at 5 mg/kg, iv and 20 mg/kg, po; type: ADME, organism-based; settings: in vivo
MOLM-13 [14] = assay: Antitumor activity against human MOLM13 cells xenografted in athymic nu/nu nude mouse assessed as inhibition of tumor growth at 10 mg/kg, iv qd administered for 1 to 5 and 8 to 12 days measured during first 5 days of treatment; type: functional, organism-based; design: dose 10 mg/kg; how it was run: as §2
[15] = target: Macrophage colony-stimulating factor 1 receptor (Homo sapiens) (UniProt P07333); assay: Inhibition of CSF1R at 0.1 uM
[16] = Clearance in Sprague-Dawley rat at 5 mg/kg, iv and 20 mg/kg, po; type: ADME, organism-based; settings: in vivo
K562 = assay: Antiproliferation activity against human K562 cells expressing wild type BCR/ABL after 72 hrs by MTS method; type: functional; settings: K562, 72 h
[17] = target: Proto-oncogene tyrosine-protein kinase receptor Ret (Homo sapiens) (UniProt P07949); assay: Inhibition of RET at 0.1 uM
MV4-11 [18] = assay: Antitumor activity against human MV4-11 cells xenografted in athymic nu/nu nude mouse assessed as tumor regrowth at 50 mg/kg, iv qd for 1 to 5 and 8 to 12 days measured after 20 days; type: functional, organism-based; design: dose 50 mg/kg; how it was run: as §1
[19] = target: Vascular endothelial growth factor receptor 2 (Homo sapiens, UniProt P35968); assay: Inhibition of recombinant GST-tagged VEGFR2 expressed in Sf9 insect cells after 120 mins by Kinase-Glo assay; type: cell-based
MOLM-13 [20] = assay: Antitumor activity against human MOLM13 cells xenografted in iv dosed athymic nu/nu nude mouse assessed as inhibition of tumor growth administered qd for two weeks; type: functional, organism-based; how it was run: as §2

Chain of Vascular endothelial growth factor receptor 3 (Homo sapiens) (P35916 whole entry): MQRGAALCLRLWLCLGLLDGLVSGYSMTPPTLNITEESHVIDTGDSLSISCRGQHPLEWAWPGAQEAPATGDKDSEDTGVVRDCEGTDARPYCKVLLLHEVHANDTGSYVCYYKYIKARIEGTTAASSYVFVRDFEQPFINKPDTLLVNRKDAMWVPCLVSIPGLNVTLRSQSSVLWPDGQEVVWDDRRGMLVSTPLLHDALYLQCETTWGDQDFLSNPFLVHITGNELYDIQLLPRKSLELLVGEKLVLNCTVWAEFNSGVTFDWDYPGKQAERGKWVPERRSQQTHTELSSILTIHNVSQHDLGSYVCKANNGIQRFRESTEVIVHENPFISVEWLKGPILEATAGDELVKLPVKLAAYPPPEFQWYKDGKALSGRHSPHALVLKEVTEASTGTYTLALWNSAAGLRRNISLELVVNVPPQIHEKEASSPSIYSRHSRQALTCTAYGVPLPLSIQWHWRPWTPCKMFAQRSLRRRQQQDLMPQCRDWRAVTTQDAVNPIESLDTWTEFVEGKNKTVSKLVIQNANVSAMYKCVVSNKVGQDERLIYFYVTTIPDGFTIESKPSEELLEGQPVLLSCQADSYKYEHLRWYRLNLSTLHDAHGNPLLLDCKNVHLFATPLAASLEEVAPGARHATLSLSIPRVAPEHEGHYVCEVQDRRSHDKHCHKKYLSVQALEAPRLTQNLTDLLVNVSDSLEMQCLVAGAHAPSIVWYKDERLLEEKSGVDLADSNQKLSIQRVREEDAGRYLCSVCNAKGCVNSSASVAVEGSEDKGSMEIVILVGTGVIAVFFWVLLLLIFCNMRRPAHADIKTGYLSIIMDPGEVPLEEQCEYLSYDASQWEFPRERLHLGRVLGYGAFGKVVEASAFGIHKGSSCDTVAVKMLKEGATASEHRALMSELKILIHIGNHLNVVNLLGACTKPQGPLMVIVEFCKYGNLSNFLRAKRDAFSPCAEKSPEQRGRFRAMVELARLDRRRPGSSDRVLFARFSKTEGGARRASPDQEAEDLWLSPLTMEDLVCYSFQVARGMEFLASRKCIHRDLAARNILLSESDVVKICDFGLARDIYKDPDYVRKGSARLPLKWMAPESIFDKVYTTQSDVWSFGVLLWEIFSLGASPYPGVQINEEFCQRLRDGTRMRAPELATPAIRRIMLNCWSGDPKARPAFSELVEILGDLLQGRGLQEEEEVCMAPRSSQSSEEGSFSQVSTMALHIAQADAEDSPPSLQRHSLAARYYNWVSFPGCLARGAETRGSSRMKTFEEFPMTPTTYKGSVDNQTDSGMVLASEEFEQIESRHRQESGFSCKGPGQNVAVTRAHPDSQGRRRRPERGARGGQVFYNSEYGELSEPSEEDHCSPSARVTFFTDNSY
Chain of Proto-oncogene tyrosine-protein kinase receptor Ret (Homo sapiens) (P07949 whole entry): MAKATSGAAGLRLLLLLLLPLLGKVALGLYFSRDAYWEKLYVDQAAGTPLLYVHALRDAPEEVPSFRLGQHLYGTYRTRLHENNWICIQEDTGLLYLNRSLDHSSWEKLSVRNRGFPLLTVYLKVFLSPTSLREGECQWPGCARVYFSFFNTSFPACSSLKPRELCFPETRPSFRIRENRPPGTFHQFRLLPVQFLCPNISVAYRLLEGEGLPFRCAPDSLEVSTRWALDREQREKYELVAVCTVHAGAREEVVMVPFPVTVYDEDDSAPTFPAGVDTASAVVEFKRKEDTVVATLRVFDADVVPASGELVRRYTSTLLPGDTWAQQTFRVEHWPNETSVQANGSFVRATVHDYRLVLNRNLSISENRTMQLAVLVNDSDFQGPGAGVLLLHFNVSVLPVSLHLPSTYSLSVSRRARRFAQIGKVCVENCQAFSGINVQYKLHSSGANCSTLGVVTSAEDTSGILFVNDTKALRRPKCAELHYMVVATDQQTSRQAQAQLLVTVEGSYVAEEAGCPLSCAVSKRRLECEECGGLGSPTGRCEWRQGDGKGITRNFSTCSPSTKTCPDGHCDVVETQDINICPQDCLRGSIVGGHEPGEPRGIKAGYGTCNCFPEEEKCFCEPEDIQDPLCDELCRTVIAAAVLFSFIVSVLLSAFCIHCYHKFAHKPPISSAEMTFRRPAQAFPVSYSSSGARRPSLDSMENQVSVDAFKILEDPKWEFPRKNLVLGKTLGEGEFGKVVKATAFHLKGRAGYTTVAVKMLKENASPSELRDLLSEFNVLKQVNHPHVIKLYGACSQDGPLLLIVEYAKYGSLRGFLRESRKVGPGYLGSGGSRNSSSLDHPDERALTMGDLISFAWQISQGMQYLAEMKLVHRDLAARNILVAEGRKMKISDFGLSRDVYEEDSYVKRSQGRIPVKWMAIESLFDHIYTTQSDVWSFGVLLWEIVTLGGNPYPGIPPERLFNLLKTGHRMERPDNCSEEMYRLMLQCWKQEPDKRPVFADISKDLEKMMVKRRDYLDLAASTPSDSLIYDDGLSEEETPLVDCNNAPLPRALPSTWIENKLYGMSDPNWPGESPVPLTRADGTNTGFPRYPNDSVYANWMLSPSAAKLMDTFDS
Chain of Proto-oncogene tyrosine-protein kinase Src (Homo sapiens) (P12931 2-536 limits assumed): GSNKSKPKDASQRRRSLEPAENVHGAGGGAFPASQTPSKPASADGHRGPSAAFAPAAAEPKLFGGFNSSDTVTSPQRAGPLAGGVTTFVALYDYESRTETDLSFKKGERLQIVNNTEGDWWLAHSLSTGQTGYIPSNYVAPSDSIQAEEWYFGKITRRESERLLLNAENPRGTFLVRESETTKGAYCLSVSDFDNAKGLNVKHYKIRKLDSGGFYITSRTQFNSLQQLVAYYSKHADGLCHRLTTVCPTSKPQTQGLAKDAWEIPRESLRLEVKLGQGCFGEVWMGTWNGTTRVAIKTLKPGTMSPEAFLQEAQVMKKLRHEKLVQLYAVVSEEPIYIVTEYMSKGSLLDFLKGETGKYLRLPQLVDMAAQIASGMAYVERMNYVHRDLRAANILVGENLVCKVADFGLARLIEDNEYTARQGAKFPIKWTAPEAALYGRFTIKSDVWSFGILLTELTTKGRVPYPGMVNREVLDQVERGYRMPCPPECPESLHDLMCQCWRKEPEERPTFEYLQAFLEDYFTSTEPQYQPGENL
Chain of Macrophage colony-stimulating factor 1 receptor (Homo sapiens) (P07333 whole entry): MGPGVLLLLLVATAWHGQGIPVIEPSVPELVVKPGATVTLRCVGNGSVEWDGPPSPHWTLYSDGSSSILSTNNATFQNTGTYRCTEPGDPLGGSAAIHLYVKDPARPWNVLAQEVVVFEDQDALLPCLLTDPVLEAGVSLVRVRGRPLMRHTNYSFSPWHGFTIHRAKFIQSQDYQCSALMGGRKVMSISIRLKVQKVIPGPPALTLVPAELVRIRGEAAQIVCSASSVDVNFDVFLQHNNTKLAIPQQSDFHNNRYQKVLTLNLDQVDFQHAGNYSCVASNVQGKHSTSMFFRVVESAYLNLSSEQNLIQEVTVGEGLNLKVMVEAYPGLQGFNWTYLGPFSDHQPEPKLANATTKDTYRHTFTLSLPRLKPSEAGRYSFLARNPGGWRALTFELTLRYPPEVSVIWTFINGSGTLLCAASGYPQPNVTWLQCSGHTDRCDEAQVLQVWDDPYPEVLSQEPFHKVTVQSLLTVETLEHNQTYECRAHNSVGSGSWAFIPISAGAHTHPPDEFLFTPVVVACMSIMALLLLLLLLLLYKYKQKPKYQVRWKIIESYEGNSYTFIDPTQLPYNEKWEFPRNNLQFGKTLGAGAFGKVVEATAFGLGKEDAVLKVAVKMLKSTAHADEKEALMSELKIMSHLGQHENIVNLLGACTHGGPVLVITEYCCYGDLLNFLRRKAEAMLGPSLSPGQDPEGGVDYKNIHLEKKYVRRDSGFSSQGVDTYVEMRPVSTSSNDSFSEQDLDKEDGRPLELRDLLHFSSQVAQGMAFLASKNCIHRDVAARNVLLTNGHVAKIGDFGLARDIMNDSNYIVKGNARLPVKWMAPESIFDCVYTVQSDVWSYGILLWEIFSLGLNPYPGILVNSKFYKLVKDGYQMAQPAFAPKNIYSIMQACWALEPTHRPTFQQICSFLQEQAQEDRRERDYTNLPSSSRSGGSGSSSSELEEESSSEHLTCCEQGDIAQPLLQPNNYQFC
Chain of Platelet-derived growth factor receptor alpha (Homo sapiens) (P16234 whole entry): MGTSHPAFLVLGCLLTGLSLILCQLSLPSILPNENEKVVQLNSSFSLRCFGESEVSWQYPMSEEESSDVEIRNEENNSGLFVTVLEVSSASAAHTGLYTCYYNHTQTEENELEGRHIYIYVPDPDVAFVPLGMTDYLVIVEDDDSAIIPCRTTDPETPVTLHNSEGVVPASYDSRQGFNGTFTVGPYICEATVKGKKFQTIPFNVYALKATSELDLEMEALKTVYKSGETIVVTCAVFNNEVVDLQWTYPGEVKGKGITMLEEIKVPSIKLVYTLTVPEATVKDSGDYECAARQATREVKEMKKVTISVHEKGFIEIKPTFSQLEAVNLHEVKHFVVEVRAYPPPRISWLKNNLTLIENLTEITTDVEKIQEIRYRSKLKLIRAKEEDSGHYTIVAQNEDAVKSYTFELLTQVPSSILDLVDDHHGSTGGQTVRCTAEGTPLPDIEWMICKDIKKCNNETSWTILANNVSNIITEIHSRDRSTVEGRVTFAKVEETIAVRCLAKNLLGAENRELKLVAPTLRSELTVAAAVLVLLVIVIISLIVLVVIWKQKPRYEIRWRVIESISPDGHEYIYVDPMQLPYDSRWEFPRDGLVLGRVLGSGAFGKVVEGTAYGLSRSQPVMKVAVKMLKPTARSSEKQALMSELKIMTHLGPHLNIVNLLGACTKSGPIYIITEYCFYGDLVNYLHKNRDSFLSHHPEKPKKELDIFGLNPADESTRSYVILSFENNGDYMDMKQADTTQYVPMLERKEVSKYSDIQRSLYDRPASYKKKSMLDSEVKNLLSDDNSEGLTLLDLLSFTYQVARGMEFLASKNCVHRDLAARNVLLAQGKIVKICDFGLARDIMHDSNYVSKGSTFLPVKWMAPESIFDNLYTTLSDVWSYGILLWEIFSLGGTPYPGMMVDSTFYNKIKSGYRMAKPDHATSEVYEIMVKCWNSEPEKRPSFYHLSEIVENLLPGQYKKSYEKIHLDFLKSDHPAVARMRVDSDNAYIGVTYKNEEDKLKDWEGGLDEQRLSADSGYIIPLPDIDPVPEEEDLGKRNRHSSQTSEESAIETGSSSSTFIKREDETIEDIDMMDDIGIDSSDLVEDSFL

GI50 (MOLM-13 [1]): 0.021 µM
inhibition [2]: 31%
GI50 (U-937): > 20 µM
pIC50 [4]: 8.22
inhibition [5]: 27%
inhibition [6]: 24%
GI50 (MOLT-4): 7.4 µM
inhibition [12]: 44%
half-life [13]: 4.2 h
inhibition [15]: 16%
clearance [16]: 57.4 mL/min/kg
GI50 (K562): > 10 µM
inhibition [17]: 71%
pIC50 [19]: 6.54
Structure (SMILES): Cc1nc(Nc2cc(-c3cccc(NS(=O)(=O)c4ccccc4)c3)n[nH]2)cc(N2CCN(C)CC2)n1
Activity (MV4-11 [3]): Active
Activity (Mus musculus [7]): < 3%
Activity (MV4-11 [8]): Active
Activity (MOLM-13 [9]): Active
Activity (Mus musculus [10]): < 3%
GI50 [11]: 10 µM
Activity (MOLM-13 [14]): Active
Activity (MV4-11 [18]): inactive
Activity (MOLM-13 [20]): Dose-dependent effect
